In ChEMBL document CHEMBL4270541, “Synthesis and antimicrobial evaluation of amino sugar-based naphthoquinones and isoquinoline-5,8-diones and their halogenated compounds” (Eur J Med Chem, 2018):

Assays:
[1] = test system: Escherichia coli; test: Antimicrobial activity against Escherichia coli INCQS 00033 ATCC 25922 assessed as zone of inhibition at 5 mg/ml after 18 to 24 hrs by disc diffusion method; type: functional; conditions: ATCC 25922 INCQS 00033, read-out: IZ
[2] = test system: Staphylococcus aureus; test: Antimicrobial activity against methicillin-resistant Staphylococcus aureus BMB9393 assessed as zone of inhibition at 5 mg/ml after 18 to 24 hrs by disc diffusion method; type: functional; conditions: read-out: IZ
[3] = test system: Pseudomonas aeruginosa; test: Antimicrobial activity against Pseudomonas aeruginosa INCQS 00099 ATCC 27853 assessed as zone of inhibition at 5 mg/ml after 18 to 24 hrs by disc diffusion method; type: functional; conditions: read-out: IZ
[4] = test system: Proteus mirabilis; test: Antimicrobial activity against Proteus mirabilis INCQS 00095 ATCC 15290 assessed as zone of inhibition at 5 mg/ml after 18 to 24 hrs by disc diffusion method; type: functional; conditions: read-out: IZ
[5] = test system: Staphylococcus aureus; test: Antimicrobial activity against Staphylococcus aureus INCQS 00015 ATCC 25923 assessed as zone of inhibition at 5 mg/ml after 18 to 24 hrs by disc diffusion method; type: functional; conditions: read-out: IZ
[6] = test system: Staphylococcus epidermidis; test: Antimicrobial activity against Staphylococcus epidermidis INCQS 00016 ATCC 12228 assessed as zone of inhibition at 5 mg/ml after 18 to 24 hrs by disc diffusion method; type: functional; conditions: ATCC 12228 INCQS 00016, read-out: IZ
[7] = test system: Klebsiella pneumoniae; test: Antimicrobial activity against Klebsiella pneumoniae INCQS 00083 ATCC 4352 assessed as zone of inhibition at 5 mg/ml after 18 to 24 hrs by disc diffusion method; type: functional; conditions: read-out: IZ
[8] = Hemolytic activity against human erythrocytes assessed as hemolysis at 200 ug/ml after 3 hrs by spectrophotometric analysis relative to control; type: ADME, cell-based, Erythrocyte; conditions: read-out: Activity
Procedure, shortened: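 Erythrocytes collected in citrate tubes, washed three times with PBS pH 7.4 by centrifugation and resuspended in PBS. Incubated with compounds at 200 µg/mL for 3 h at 37°C. Released hemoglobin was read in the supernatant at 545 nm against 1% Triton X-100 (complete lysis) and 1% DMSO (negative control). Below 10% hemolysis was taken as hemocompatible. Three independent experiments.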

[9] = test system: Enterococcus faecalis; test: Antimicrobial activity against Enterococcus faecalis INCQS 00234 ATCC 29212 assessed as zone of inhibition at 5 mg/ml after 18 to 24 hrs by disc diffusion method; type: functional; conditions: ATCC 29212 INCQS 00234, read-out: IZ
[10] = test system: Staphylococcus simulans; test: Antimicrobial activity against Staphylococcus simulans INCQS 00254 ATCC 27851 assessed as zone of inhibition at 5 mg/ml after 18 to 24 hrs by disc diffusion method; type: functional; conditions: read-out: IZ

In the case of `COC(=O)c1c(C)nc(C)c2c1C(=O)C=C(NC[C@H]1O[C@@H](OC)[C@@H]3OC(C)(C)O[C@@H]31)C2=O`, the zone of inhibition at 5000 µg/mL [1] is reported as 0 mm, the zone of inhibition at 5000 µg/mL [2] is reported as 0 mm and the zone of inhibition at 5000 µg/mL [3] is reported as 0 mm. The zone of inhibition at 5000 µg/mL [4] was 0 mm, the zone of inhibition at 5000 µg/mL [5] was 0 mm and the zone of inhibition at 5000 µg/mL [6] was 0 mm. It also gave a zone of inhibition at 5000 µg/mL [7] of 0 mm, a hemolysis at 3 h, 200 ug/ml [8] of under 10% and a zone of inhibition at 5000 µg/mL [9] of 0 mm. For the same molecule, the zone of inhibition at 5000 µg/mL [10] was 0 mm.

Work on `CO[C@@H]1O[C@H](CNC2=CC(=O)c3ccccc3C2=O)[C@H]2OC(C)(C)O[C@@H]12` yielded a zone of inhibition at 5000 µg/mL [1] of 0 mm, a zone of inhibition at 5000 µg/mL [2] of 0 mm and a zone of inhibition at 5000 µg/mL [3] of 0 mm. It also gave a zone of inhibition at 5000 µg/mL [4] of 0 mm, a zone of inhibition at 5000 µg/mL [5] of 0 mm and a zone of inhibition at 5000 µg/mL [6] of 0 mm. It also gave a zone of inhibition at 5000 µg/mL [7] of 0 mm, a hemolysis at 3 h, 200 ug/ml [8] of under 10% and a zone of inhibition at 5000 µg/mL [9] of 0 mm. For the same molecule, the zone of inhibition at 5000 µg/mL [10] was 0 mm.

`CC1(C)O[C@H]2[C@@H](O1)[C@@H](CNC1=C(Br)C(=O)c3ccccc3C1=O)O[C@@H]1OC(C)(C)O[C@@H]12` gave a zone of inhibition at 5000 µg/mL [1] of 0 mm, a zone of inhibition at 5000 µg/mL [2] of 0 mm and a zone of inhibition at 5000 µg/mL [3] of 0 mm. The zone of inhibition at 5000 µg/mL [4] was 0 mm, the zone of inhibition at 5000 µg/mL [5] was 0 mm and the zone of inhibition at 5000 µg/mL [6] was 0 mm. It also gave a zone of inhibition at 5000 µg/mL [7] of 0 mm, a hemolysis at 3 h, 200 ug/ml [8] of 10.1 to 14.4% and a zone of inhibition at 5000 µg/mL [9] of 0 mm. It also gave a zone of inhibition at 5000 µg/mL [10] of 0 mm.

In the case of `COC(=O)c1c(C)nc(C)c2c1C(=O)C(Br)=C(NC[C@H]1O[C@@H]3OC(C)(C)O[C@@H]3[C@H]3OC(C)(C)O[C@H]31)C2=O`, the zone of inhibition at 5000 µg/mL [1] is reported as 0 mm, the zone of inhibition at 5000 µg/mL [2] is reported as 0 mm and the zone of inhibition at 5000 µg/mL [3] is reported as 0 mm. For the same molecule, the zone of inhibition at 5000 µg/mL [4] was 0 mm, the zone of inhibition at 5000 µg/mL [5] was 0 mm and the zone of inhibition at 5000 µg/mL [6] was 0 mm. For the same molecule, the zone of inhibition at 5000 µg/mL [7] was 0 mm, the hemolysis at 3 h, 200 ug/ml [8] was under 10% and the zone of inhibition at 5000 µg/mL [9] was 0 mm. For the same molecule, the zone of inhibition at 5000 µg/mL [10] was 0 mm.

With `CC1(C)O[C@H]2[C@@H](O1)[C@@H](CNC1=CC(=O)c3ccccc3C1=O)O[C@@H]1OC(C)(C)O[C@@H]12` the zone of inhibition at 5000 µg/mL [1] was 0 mm, the zone of inhibition at 5000 µg/mL [2] was 0 mm and the zone of inhibition at 5000 µg/mL [3] was 0 mm. The zone of inhibition at 5000 µg/mL [4] was 0 mm, the zone of inhibition at 5000 µg/mL [5] was 0 mm and the zone of inhibition at 5000 µg/mL [6] was 0 mm. The zone of inhibition at 5000 µg/mL [7] was 0 mm, the hemolysis at 3 h, 200 ug/ml [8] was under 10% and the zone of inhibition at 5000 µg/mL [9] was 0 mm. The zone of inhibition at 5000 µg/mL [10] was 0 mm.

With `COC(=O)c1c(C)nc(C)c2c1C(=O)C(Cl)=C(NC[C@H]1O[C@@H](OC)[C@@H]3OC(C)(C)O[C@@H]31)C2=O` the zone of inhibition at 5000 µg/mL [1] was 0 mm, the zone of inhibition at 5000 µg/mL [2] was 0 mm and the zone of inhibition at 5000 µg/mL [3] was 0 mm. The zone of inhibition at 5000 µg/mL [4] was 0 mm, the zone of inhibition at 5000 µg/mL [5] was 0 mm and the zone of inhibition at 5000 µg/mL [6] was 0 mm. For the same molecule, the zone of inhibition at 5000 µg/mL [7] was 0 mm, the hemolysis at 3 h, 200 ug/ml [8] was under 10% and the zone of inhibition at 5000 µg/mL [9] was 0 mm. The zone of inhibition at 5000 µg/mL [10] was 0 mm.
